Columns and labels:
[1] = molecular target: T1, Serine/threonine-protein kinase ULK2 (Homo sapiens) (UniProt Q8IYT8); assay: Inhibition of human recombinant ULK2 at 500 nM related to control ULK1
T1 sequence (whole entry): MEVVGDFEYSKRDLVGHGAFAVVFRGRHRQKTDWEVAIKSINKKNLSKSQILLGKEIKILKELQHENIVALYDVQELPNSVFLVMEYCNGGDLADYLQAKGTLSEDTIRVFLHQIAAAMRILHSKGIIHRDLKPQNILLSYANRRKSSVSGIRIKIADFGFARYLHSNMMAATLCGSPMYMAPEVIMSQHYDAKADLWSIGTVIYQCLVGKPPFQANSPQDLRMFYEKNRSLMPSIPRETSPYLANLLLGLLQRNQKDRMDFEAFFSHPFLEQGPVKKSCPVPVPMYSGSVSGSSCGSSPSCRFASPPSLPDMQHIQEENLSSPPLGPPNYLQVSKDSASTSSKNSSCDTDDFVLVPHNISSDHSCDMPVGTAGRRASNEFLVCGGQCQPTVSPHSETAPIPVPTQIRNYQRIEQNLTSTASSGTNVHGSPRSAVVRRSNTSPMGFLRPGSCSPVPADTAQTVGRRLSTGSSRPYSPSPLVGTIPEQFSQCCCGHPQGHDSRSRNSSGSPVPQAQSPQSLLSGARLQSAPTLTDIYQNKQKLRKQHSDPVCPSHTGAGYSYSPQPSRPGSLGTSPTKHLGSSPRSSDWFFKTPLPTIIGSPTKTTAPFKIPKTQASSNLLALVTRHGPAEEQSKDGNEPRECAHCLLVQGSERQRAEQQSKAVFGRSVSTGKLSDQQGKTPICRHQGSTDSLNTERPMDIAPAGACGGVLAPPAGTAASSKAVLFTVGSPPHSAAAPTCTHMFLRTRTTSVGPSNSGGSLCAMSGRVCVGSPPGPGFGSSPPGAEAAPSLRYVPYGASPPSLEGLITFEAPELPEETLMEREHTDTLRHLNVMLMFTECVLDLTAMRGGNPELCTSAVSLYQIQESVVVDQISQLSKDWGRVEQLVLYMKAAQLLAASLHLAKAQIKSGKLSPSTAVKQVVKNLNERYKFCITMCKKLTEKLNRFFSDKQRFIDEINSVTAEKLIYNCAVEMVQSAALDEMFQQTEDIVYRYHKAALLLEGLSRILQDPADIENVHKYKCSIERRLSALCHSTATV

[2] = molecular target: T2, Activin receptor type-1B (Homo sapiens) (UniProt P36896); assay: Inhibition of human recombinant ALK4 at 500 nM in presence of ATP by radiometric assay relative to control
T2 sequence (whole entry): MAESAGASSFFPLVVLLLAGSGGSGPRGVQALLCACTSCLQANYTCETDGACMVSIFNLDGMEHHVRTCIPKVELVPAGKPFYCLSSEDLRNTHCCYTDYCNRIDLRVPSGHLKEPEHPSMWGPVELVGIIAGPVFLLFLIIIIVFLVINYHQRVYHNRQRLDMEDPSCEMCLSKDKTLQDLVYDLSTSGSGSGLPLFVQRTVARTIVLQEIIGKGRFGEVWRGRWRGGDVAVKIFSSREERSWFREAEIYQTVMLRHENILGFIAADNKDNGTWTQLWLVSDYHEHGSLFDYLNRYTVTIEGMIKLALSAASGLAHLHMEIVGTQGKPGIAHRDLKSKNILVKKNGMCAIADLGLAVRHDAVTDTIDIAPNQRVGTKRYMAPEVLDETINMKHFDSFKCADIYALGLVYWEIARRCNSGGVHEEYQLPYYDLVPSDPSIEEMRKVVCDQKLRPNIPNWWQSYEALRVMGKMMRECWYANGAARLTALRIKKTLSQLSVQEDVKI
Outline: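 Panel of 327 recombinant human kinases, each assayed in vitro by radiometric activity assay in duplicate at a single inhibitor concentration per compound, chosen with reference to its ULK1 inhibition. Activity remaining was expressed as percent of vehicle control, and percent inhibition was calculated as 100 minus percent activity remaining.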

[3] = molecular target: T3, Discoidin domain-containing receptor 2 (Homo sapiens) (UniProt Q16832); assay: Inhibition of human recombinant DDR2 at 15 nM in presence of ATP by radiometric assay relative to control
T3 sequence (whole entry): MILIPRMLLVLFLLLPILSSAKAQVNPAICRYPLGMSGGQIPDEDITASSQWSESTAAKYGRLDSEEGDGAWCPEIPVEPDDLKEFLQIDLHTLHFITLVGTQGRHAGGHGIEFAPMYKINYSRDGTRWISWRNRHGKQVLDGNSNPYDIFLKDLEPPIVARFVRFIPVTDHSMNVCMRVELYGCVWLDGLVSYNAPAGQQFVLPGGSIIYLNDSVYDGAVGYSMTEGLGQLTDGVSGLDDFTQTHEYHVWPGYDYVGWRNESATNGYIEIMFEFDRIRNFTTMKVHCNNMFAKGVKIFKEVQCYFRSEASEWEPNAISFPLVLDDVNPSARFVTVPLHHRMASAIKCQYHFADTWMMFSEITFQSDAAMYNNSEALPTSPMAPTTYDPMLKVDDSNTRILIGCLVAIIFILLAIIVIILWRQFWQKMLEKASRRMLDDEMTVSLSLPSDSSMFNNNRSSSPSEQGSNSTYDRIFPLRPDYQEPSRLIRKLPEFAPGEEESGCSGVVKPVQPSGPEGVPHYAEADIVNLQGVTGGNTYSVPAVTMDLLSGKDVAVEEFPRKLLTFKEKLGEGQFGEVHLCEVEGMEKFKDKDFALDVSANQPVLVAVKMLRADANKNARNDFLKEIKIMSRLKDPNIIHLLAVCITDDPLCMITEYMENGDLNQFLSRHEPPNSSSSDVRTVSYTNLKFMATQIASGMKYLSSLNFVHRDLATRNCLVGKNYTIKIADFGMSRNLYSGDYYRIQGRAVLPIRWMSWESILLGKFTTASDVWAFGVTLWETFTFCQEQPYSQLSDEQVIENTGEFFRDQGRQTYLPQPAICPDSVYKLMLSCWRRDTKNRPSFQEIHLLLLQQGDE

Row | SMILES | fold change (FC) [1] | inhibition [2] | inhibition [3]
1 | CNC(=O)c1ccccc1Oc1nc(Nc2cc(OC)c(OC)c(OC)c2)ncc1Br | 0.65 | 15% | 
2 | CC(C)[C@H](NC(=O)c1cc(-c2cnn3cc(-c4ccc(OCCN5CCCCC5)cc4)cnc23)cs1)C(F)(F)F |  |  | 0%

From ChEMBL document CHEMBL5653631, “A Potent and Selective ULK1 Inhibitor Suppresses Autophagy and Sensitizes Cancer Cells to Nutrient Stress” (iScience, 2018)
